We go through 5 compounds from ChEMBL document CHEMBL1799968, “Dimethyl-diphenyl-propanamide derivatives as nonsteroidal dissociated glucocorticoid receptor agonists” (J Med Chem, 2010).

The target of one series is T1, Estrogen receptor (Homo sapiens, UniProt P03372).
T1 sequence (P03372 whole entry): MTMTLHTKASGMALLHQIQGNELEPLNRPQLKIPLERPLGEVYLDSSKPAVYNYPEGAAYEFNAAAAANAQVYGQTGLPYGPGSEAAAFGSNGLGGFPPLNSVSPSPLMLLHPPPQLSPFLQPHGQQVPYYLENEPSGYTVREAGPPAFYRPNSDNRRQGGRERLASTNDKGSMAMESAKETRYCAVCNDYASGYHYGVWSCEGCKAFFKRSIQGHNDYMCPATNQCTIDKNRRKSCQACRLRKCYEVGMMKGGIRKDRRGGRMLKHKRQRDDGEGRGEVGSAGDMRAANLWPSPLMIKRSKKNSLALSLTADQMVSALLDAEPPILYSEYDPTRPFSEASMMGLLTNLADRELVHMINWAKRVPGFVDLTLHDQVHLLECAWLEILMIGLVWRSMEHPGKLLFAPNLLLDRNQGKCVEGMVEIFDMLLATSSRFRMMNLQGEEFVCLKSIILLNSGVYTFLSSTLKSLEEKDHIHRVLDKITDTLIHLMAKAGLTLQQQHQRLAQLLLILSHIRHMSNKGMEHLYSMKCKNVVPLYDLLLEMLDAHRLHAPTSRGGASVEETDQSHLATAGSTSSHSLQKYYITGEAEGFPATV
Kind of series: Binding affinity to ERalpha by fluorescence polarization assay. The method, boiled down:
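Fluorescence polarization competition of test compound against a fluorescently labelled ligand for binding to full-length receptor or its ligand-binding domain.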
Background: In fluorescence polarisation assays a small probe gives low polarisation when free and higher when bound to something large.

Series [1] concerns Rattus norvegicus. Kind of series: Antiinflammatory activity in po dosed carrageenan-induced paw edema Sprague-Dawley rat model assessed as inhibition of hind paw swelling after 5 hrs post carrageenan challenge. It counts as functional. The procedure, abridged: (§1)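 Male SD rats, fasted overnight plus up to 6 h more. Baseline hind paw volume taken by water plethysmometer. A single oral dose was given in a biologically acceptable medium. 2 h later, under anaesthesia, 1% carrageenan in PBS was injected subcutaneously into both hind paws. Volume was read 3 h post challenge, and swelling was taken as post-challenge minus baseline.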

Series [2] has as its system Rattus norvegicus. The experiment in a line: Antiinflammatory activity against carrageenan-induced paw edema Sprague-Dawley rat model assessed as inhibition of hind paw swelling at 50 mg/kg administered as po single dose after 5 hrs post carrageenan challenge. It counts as functional. The procedure, abridged: as §1
For series [3], the system named is Rattus norvegicus. Kind of series: Toxicity in carrageenan-induced paw edema Sprague-Dawley rat model assessed as increase in blood glucose level at 50 mg/kg, po measured […] by glucometer. Format: organism-based. Further details: dose 50 mg/kg, route oral. The following applies: in vivo. The procedure, abridged:
(§2)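 Carrageenan paw edema rats (male SD, fasted, single oral dose, carrageenan 2 h postdose). Blood glucose was read by glucometer on tail-nick samples, at baseline and 5 h after dosing.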
In general terms: In the carrageenan paw model, swelling and tenderness develop within hours.

The test system of series [4] is Rattus norvegicus. The experiment in a line: Toxicity in carrageenan-induced paw edema Sprague-Dawley rat model assessed as increase in blood glucose level at 100 mg/kg, po measured […] by glucometer. The following applies: in vivo. Further details: dose 100 mg/kg, route oral. Format: organism-based. The procedure, abridged:
as §2

The subject of series [5] is Rattus norvegicus. Kind of series: Antiinflammatory activity against carrageenan-induced paw edema Sprague-Dawley rat model assessed as inhibition of hind paw swelling at 100 mg/kg, po measured after 5 hrs post carrageenan challenge. Format: functional. The method, boiled down: as §1
Series [6] relates to Rattus norvegicus. Kind of series: Antiinflammatory activity against carrageenan-induced paw edema Sprague-Dawley rat model assessed as inhibition of hind paw swelling at 30 mg/kg, po measured after 5 hrs post carrageenan challenge. It counts as functional. The following applies: Rattus norvegicus, Sprague-Dawley, po, 5 h. The method, boiled down: as §1
For series [7], the system named is Rattus norvegicus. The experiment in a line: Toxicity in carrageenan-induced paw edema Sprague-Dawley rat model assessed as increase in blood glucose level at 30 mg/kg, po measured […] by glucometer. Particulars: in vivo. Format: organism-based. The arrangement: dose 30 mg/kg, route oral. The method, boiled down: as §2
The subject of series [8] is Rattus norvegicus. The experiment in a line: Toxicity in fasted Sprague-Dawley rat assessed as induction of TAT activity in liver homogenates at 7.5 to 30 mg/kg, po after 6 hrs. Format: organism-based. The arrangement: dose 7.5-30 mg/kg, route oral. The following applies: in vivo. The method, boiled down: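 Male SD rats, fasted, single oral dose. Liver was biopsied 6 h postdose, snap frozen, homogenised in 150 mM KCl and centrifuged. Protein-normalised supernatants were assayed for TAT activity, read as OD at 340 nm. Values are given as % of TAT activity in prednisolone-treated (30 mg/kg) rats.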

Series [9] deals with Rattus norvegicus. Kind of series: Serum concentration in fasted Sprague-Dawley rat at 15 mg/kg, po after 6 hrs. The following applies: in vivo.
Series [10] relates to Rattus norvegicus. The experiment in a line: Serum concentration in fasted Sprague-Dawley rat at 30 mg/kg, po after 6 hrs. Particulars: in vivo.
The subject of series [11] is Rattus norvegicus. Kind of series: Serum concentration in fasted Sprague-Dawley rat at 7.5 mg/kg, po after 6 hrs. The following applies: in vivo.

What is called Ki is a measure of affinity in units of concentration, obtained from inhibition or displacement. A high value points to lower affinity. The term ED50 denotes the midpoint of the dose-response relation. Broadly, the inhibition in vivo is the share of the control response that was lost under treatment. The compound `CC(C)(C(=O)Nc1nccs1)[C@@H](c1ccccc1)c1ccc(O)c(F)c1` came in with an inhibitory constant (Ki) on Estrogen receptor of more than 50 µM. Further, in the series on Rattus norvegicus [1], the Activity result was “Dose-dependent effect” and the 50% effective dose (ED50) was determined as 45 mg/kg. For the same compound, in the series with Rattus norvegicus [2], the inhibition in vivo at 50 mg/kg was determined as 61%. Moreover, in the series on Rattus norvegicus [3], the Activity was less than 1%.
`CC(C)(C(=O)Nc1nccs1)[C@@H](c1ccccc1)c1ccc(O)c(Br)c1` yielded a Ki on Estrogen receptor of more than 50 µM.
The compound `CC(C)(C(=O)Nc1nccs1)[C@@H](c1ccccc1)c1ccc(O)cc1` gave a Ki at Estrogen receptor of more than 100 µM. The Activity entry with Rattus norvegicus [4] is given as “Non-toxic”. Also, in the series on Rattus norvegicus [5], the inhibition in vivo at 100 mg/kg was determined as 46%.
In turn, `CC(C)(C(=O)Nc1nccs1)[C@H]1c2ccccc2Oc2cc(O)ccc21` registered a Ki on Estrogen receptor of 2.3 µM.
Take `CC(C)(C(=O)Nc1nncs1)[C@H]1c2ccccc2Oc2cc(O)ccc21`: the affinity at Estrogen receptor, expressed as Ki, was 5.5 µM. Further, the inhibition in vivo at 30 mg/kg with Rattus norvegicus [6] stood at 56%. Further, the Activity result with Rattus norvegicus [1] is “Dose-dependent effect”; in the series on Rattus norvegicus [7] it was less than 1%; with Rattus norvegicus [8], “Non-toxic”. For the same compound, the 50% effective dose (ED50) in the series with Rattus norvegicus [1] came to 44 mg/kg. For the same compound, the serum concentration was found to be 157 nM in the series on Rattus norvegicus [9], 311 nM in the series with Rattus norvegicus [10] and 59 nM with Rattus norvegicus [11].
